M5 ag: CHRM5 agonism in calcium assay | CHO-K1 hM5 cells, Fluo-8 calcium fluorescence; 0% DMSO wells, 100% maximal acetylcholine response | activation, % at 3 µM | 360,000 compounds, 0.19% hits | AID 624037;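 active means activation above the run's mean over test compounds plus 3 SD, cut at about 23% in these data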;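 further: signal is peak over basal fluorescence ratio across the kinetic read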
CHRM4 PAM: potentiates acetylcholine response at human M4 receptor; P08173; CHO-K1 hM4/Gqi5, Fluo-8 calcium fluorescence, ACh EC20; 0% = ACh EC20, 100% = maximal ACh; activation, % at 3 µM; 360,000 compounds, 0.4% hits;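 active means activation above its plate's cutoff, the mean activation of sample wells plus 3 SD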
Target sequence (P08173 whole entry, looked up): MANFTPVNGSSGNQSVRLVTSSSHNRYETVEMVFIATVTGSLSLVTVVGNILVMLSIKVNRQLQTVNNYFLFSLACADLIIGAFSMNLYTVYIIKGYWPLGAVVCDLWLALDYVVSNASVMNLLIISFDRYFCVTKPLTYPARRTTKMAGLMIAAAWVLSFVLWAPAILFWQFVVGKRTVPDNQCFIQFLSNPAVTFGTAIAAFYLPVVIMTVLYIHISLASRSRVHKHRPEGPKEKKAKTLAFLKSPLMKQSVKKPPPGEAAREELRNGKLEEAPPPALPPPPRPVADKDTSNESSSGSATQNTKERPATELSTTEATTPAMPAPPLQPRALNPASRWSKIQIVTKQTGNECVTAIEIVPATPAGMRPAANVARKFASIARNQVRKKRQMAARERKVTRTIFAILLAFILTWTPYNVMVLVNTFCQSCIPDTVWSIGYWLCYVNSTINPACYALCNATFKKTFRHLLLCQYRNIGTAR
CHRM5 PAM: CHRM5 positive allosteric modulation; P08912; CHO-K1 hM5, Fluo-8 calcium, ACh EC20 PAM; 0% = ACh EC20, 100% = ACh EC100; activation, % at 3 µM; 360,000 compounds, 0.3% hits; AID 624038;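 active means activation above the run cutoff, the mean activation of all test compounds plus 3 SD, cut at about 18% in these data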
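Replicates: One well per compound, no replicates | System: Human M5 receptor in CHO-K1 cells | Benchmarks: Low control EC20 acetylcholine (0%), high control EC100 acetylcholine (100%) | Probe or stimulus: Acetylcholine, EC20 level | Times: Fluo-8 loading 80 min at 37 °C plus 30 min room temperature | Signal: Intracellular calcium via Fluo-8 fluorescence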
CHRM4 antagonist: antagonists of human muscarinic M4 receptor (CHRM4); P08173; CHO-hM4 cells, ACh EC80, Fluo-8 calcium fluorescence; AID 624125; inhibition, % at 3 µM; 360,000 compounds, 0.73% hits;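 active means inhibition above its plate's cutoff, the mean inhibition of sample wells plus 3 SD, cut at about 27% in these data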
M4 ag: agonists of human muscarinic M4 receptor (CHRM4) | P08173 | CHO-K1 hM4/Gqi5, Fluo-8 calcium fluorescence; vehicle 0%, full acetylcholine response 100% | activation, % at 3 µM | 360,000 compounds, 0.14% hits;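 active means activation above the run mean over all test wells plus 3 SD, cut at about 32% in these data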;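 further: peak over basal fluorescence ratio per well then scaled between controls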
CHRM5 antagonist: antagonists of human muscarinic M5 receptor (CHRM5) | P08912 | inhibition, % at 3 µM | 360,000 compounds, 0.59% hits | AID 624040 | CHO-hM5 cells, Fluo-8 calcium fluorescence, ACh EC80;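 active means inhibition above a per-plate cutoff, the mean of that plate's test compounds plus 3 SD, cut at about 27% in these data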
Large screens that a line does not name were inactive. Only some compounds are listed: those with a hit (about 1.9% of all), similar ones and a draw of the others.

CC(Oc1ccc(S(=O)(=O)N2CCCC2)cc1[N+](=O)[O-])C(=O)NC1(C#N)CCCCC1 (centres undefined)	none
Cc1noc(C)c1COc1ccc(C(=O)N2CCC(C(N)=O)CC2)cc1	none
Cn1c(=O)[nH]c(=O)c2c1nc(Br)n2CCCO	CHRM5 PAM 22
COc1ccc(C2=CC(=O)C[C@H](c3ccc(Cl)cc3)C2)cc1	none
O=C(O)c1cccc2c1/C(=N/O)c1ccccc1-2	CHRM5 PAM 20
Nc1ncnc2c1ncn2[C@H]1C[C@H](O)[C@@H](COP(=O)(O)O)O1	CHRM4 antagonist 30
COc1ccc(C2=NS(=O)(=O)N(C)C(C(=O)N3CCOCC3)=C2)cc1	none
CC1(Oc2ccccc2-c2ccno2)CCN(Cc2csc3ccccc23)C1 (centres undefined)	CHRM4 antagonist 33
COc1cc(C(=O)NNC(=S)NC(=O)c2ccc(Cl)cc2)cc(OC)c1OC	M5 ag 33, M4 ag 44
COc1ccc(C2C(C(=O)N3CCN(c4ccccc4)CC3)c3ccccc3C(=O)N2C)cc1 (centres undefined)	none
NC1=NC[C@@H](CC2CCCCC2)N1CCc1cc(C(F)(F)F)cc(C(F)(F)F)c1	CHRM5 antagonist 45
Cc1nnc(SCC(=O)N2N=C(c3ccc(Cl)cc3)CC2c2ccco2)[nH]c1=O (centres undefined)	CHRM4 PAM 23.5
Cc1cccc(NC(=O)CSCc2nc3c(nnn3Cc3ccc(F)cc3)c(=O)[nH]2)c1C	none
Cc1c(C(=O)OC(C)CCN(C)C)oc2ccccc12 (centres undefined)	CHRM4 antagonist 31
COc1ccccc1CNC(=O)CN1C(=O)c2ccc([N+](=O)[O-])cc2C1=O	CHRM5 antagonist 29.6
Cc1cc(C(=O)CN2c3cccc4cccc(c34)S2(=O)=O)c(C)n1C	none
COc1ccc(-c2c(C)oc3c(CN4CCOCC4)c(O)ccc3c2=O)cc1	none
Cc1cc(=O)[nH]c(SCC(=O)c2ccccc2)c1C#N	CHRM4 PAM 34
CC(C)n1c(C(F)(F)F)nc2cc(C(=O)N3CCCCC3)ccc21	CHRM4 antagonist 30
Cc1cc(C(=O)CN2C(=O)NC(C)(c3ccc(F)c(F)c3)C2=O)c(C)n1C1CC1 (centres undefined)	none
Cc1occc1C(=O)Nc1sc2c(c1C(N)=O)CCC(C(C)(C)C)C2 (centres undefined)	CHRM4 PAM 29
C=CCOc1ccc(/C=C(\C#N)C(=O)Nc2ccccn2)cc1	none
CCS(=O)(=O)c1nc(S(=O)(=O)c2ccc(C)cc2)c(NCCCn2ccnc2)s1	none
Cc1ccc(-c2nc3ccccc3n2C(C(=O)NC(C)(C)C)C2CC2)cc1 (centres undefined)	none
CCn1c(N)c(C(=O)Nc2ccccc2C(=O)OC)sc1=S	CHRM4 PAM 37
O=C(NC1CCCC1)C1C(c2ccc(C(F)(F)F)cc2)=Nc2ccccc2N1C(=O)c1cccc(C(F)(F)F)c1 (centres undefined)	CHRM4 antagonist 35
CCCCN(C(C)=O)c1c(CC)nc2ccc(C(=O)NCc3cccs3)cn12	none
O=c1c2ccccc2nc2n1CCS2	none
CC(=O)c1cccc(S(=O)(=O)N2CCC(C(=O)O)(c3ccccc3)CC2)c1	CHRM4 PAM 16
Cc1cc(C(=O)CN2C(=O)NC(C)(c3cc(F)ccc3F)C2=O)c(C)n1C1CC1 (centres undefined)	none
CN1CCN(CCn2c(=S)[nH]c3ccccc3c2=O)CC1	CHRM5 antagonist 33
COc1ccc(CNC(=O)Cn2nc(Cc3cccnc3)c3ccccc3c2=O)cc1	none
CC(C)CC(=O)Nc1nc2ccc(S(=O)(=O)N3CCOCC3)cc2s1	CHRM5 PAM 19
CCCN1CCC(=O)N(CCSc2ccc(OC)cc2)CC1	CHRM5 PAM 19
CC(=O)Oc1ccc(C(=O)c2ccccc2)c(OC(C)=O)c1	none
CN(CC(=O)Nc1cccc(S(=O)(=O)N2CCOCC2)c1)CC(=O)Nc1ccc(Cl)c(C(F)(F)F)c1	none
COC(=O)c1cnc(Oc2ccc(NC(=O)NC(=O)c3c(F)cccc3Cl)cc2)cc1C(F)(F)F	none
CC(C)(C)c1ccc(C(=O)N2CCC2(C)C(=O)NCCC#N)cc1 (centres undefined)	none
Cc1occc1C(=O)NC(C)CCc1ccccc1 (centres undefined)	none
CCc1nn(-c2cc(Cl)ccc2OC)c2c1C(=O)CCC2	CHRM5 PAM 18
COCCn1c(=O)[nH]c2cc(C(=O)NC(C)C)ccc2c1=O	CHRM4 PAM 20, CHRM5 PAM 24
O=C(NC1CCCC1)C(c1ccccc1)n1c(-c2cccs2)nc2ccccc21 (centres undefined)	none
O=[N+]([O-])/C=C\c1ccc(N2CCCC2)c(F)c1	M5 ag 63.6, CHRM4 antagonist 34.5, M4 ag 40.7, CHRM5 antagonist 78.0
CC(C)(C)c1ccc(NC(=O)c2ccc(=O)[nH]n2)cc1	none
CCc1ccc(C2C(C(=O)O)c3ccccc3C(=O)N2C)cc1 (centres undefined)	none
CSc1nc(N)nc(SCC(=O)c2ccccc2)c1C#N	none
CCCCN(C(=O)c1cc(-c2ccco2)nc2ccccc12)c1c(N)n(CCC)c(=O)[nH]c1=O	none
Fc1ccc(CNC(=S)Nc2ccc(Cl)cc2)cc1	CHRM5 antagonist 31
Cc1nc2ccccc2n1CC(O)COc1ccccc1Cl (centres undefined)	CHRM4 antagonist 30
O=C(CN(Cc1ccccc1)C(=O)c1csnn1)NCc1ccc2c(c1)OCO2	CHRM5 PAM 28
CCOc1ccccc1-n1c(N)c(C(N)=O)sc1=S	CHRM5 PAM 22.1
NC(=O)CC[C@H](NC(=O)c1ccc(F)cc1)C(=O)N1CCN(Cc2ccc3c(c2)OCO3)CC1	none
O=C(Nc1cccc(C(=O)O)c1)/C(=C\c1ccc2c(c1)OCO2)NC(=O)c1ccccc1Br	none
CCN(c1ccccc1)S(=O)(=O)c1ccc2c(c1)CC(C)N2C(=O)C1CC1 (centres undefined)	CHRM5 antagonist 27
CCCCN(C(=O)/C=C/c1ccco1)c1c(N)n(CCC)c(=O)[nH]c1=O	none
CN(CC(=O)Nc1ccccc1C(=O)NC1CC1)Cc1ccco1	none
CCCCNc1nnc(CCn2nc(C)c(Br)c2C)s1	none
Cc1ccccc1OCCCN1C(=O)C(=O)c2cccc(C)c21	M5 ag 26
Cc1oc2c(CN3CCCC3)c(O)ccc2c(=O)c1-c1ccc(Br)cc1	CHRM4 antagonist 70
CC(=O)N1CCOc2ccc(S(=O)(=O)NCC3CCC(C(=O)NCCC(C)C)CC3)cc21 (centres undefined)	CHRM4 PAM 16

High-throughput results (PubChem)
